Data on 20 molecules can be found in ChEMBL document CHEMBL2046406 (J Med Chem, 2012).

For assay [1], the target named is T1, Mu-type opioid receptor (Homo sapiens, UniProt P35372). In words: biochemical. The class given is cell-based, CHO.
Assay [2] concerns the target Delta-type opioid receptor (Homo sapiens, UniProt P41143). In words: Displacement of [3H]-naltrindole from human delta opioid receptor expressed in CHO cells after 3 hrs by scintillation counting. It counts as cell-based. The method in brief: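 CHO membranes expressing human KOR or DOR incubated with radioligand and 12 compound concentrations in 1 mL 50 mM Tris-HCl, pH 7.5, at 25 °C. […] Nonspecific binding with 10 μM naloxone. Three experiments in triplicate.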
A general note: Loss of bound radioactivity is the signal in a displacement assay; it reports binding, not function.

For assay [3], the species on record is Homo sapiens. Nature of the assay: Selectivity index, ratio of inhibition of human delta opioid receptor to inhibition of human mu opioid receptor.
For assay [4], the species on record is Homo sapiens. Nature of the assay: Selectivity index, ratio of inhibition of human kappa opioid receptor to inhibition of human mu opioid receptor.
Assay [5] addresses T2, Kappa-type opioid receptor (Homo sapiens, UniProt P41145). Nature of the assay: biochemical. It counts as cell-based, CHO.
The species named for assay [6] is Homo sapiens. Nature of the assay: Selectivity index, ratio of inhibition of human delta opioid receptor to inhibition of human kappa opioid receptor.
The target in assay [7] is T1, Mu-type opioid receptor. Nature of the assay: Agonist activity at human mu opioid receptor expressed in CHO cells assessed as stimulation of […]GTPgammaS binding after 60 mins by scintillation counting relative to control. It counts as functional, cell-based. On the technique in general: Binding of GTPγS marks nucleotide exchange on a G protein.
For assay [8], the target named is T2, Kappa-type opioid receptor. In words: Agonist activity at human kappa opioid receptor expressed in CHO cells assessed as stimulation of […]GTPgammaS binding after 60 mins by scintillation counting. It counts as functional, cell-based.
Assay [9] has as its target T1, Mu-type opioid receptor. In words: Antagonist activity at human mu opioid receptor expressed in CHO cells assessed as inhibition of DAMGO-induced […]GTPgammaS binding after 60 mins by scintillation counting. It counts as functional, cell-based.
Assay [10] addresses T2, Kappa-type opioid receptor. In words: Agonist activity at human kappa opioid receptor expressed in CHO cells assessed as stimulation of […]GTPgammaS binding after 60 mins by scintillation counting relative to control. It counts as functional, cell-based. The method, boiled down:
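Membranes from CHO cells stably expressing human KOR (15 μg protein per tube) or MOR (7.5 μg protein per tube). Nonspecific binding with 10 μM GTPγS. Filtration, then scintillation counting. Triplicate, at least three experiments.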

Assay [11] addresses T2, Kappa-type opioid receptor. In words: Antagonist activity at human kappa opioid receptor expressed in CHO cells assessed as inhibition of U50488-induced […]GTPgammaS binding after 60 mins by scintillation counting. It counts as functional, cell-based. The method, boiled down: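 κ antagonism: hKOR-CHO membranes incubated with compound plus 100 nM U50,488.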
Assay [12] addresses T1, Mu-type opioid receptor. Nature of the assay: Antagonist activity at human mu opioid receptor expressed in CHO cells assessed as inhibition of DAMGO-induced […]GTPgammaS binding after 60 mins by scintillation counting relative to control. The class given is functional, cell-based.
In assay [13] the target is T1, Mu-type opioid receptor. In words: Agonist activity at human mu opioid receptor expressed in CHO cells assessed as stimulation of […]GTPgammaS binding after 60 mins by scintillation counting. It counts as functional, cell-based.

The structures appear in SMILES notation. Activity calls are given as the source filed them. The rule behind the calls is not given here.

T1 sequence (P35372 whole entry): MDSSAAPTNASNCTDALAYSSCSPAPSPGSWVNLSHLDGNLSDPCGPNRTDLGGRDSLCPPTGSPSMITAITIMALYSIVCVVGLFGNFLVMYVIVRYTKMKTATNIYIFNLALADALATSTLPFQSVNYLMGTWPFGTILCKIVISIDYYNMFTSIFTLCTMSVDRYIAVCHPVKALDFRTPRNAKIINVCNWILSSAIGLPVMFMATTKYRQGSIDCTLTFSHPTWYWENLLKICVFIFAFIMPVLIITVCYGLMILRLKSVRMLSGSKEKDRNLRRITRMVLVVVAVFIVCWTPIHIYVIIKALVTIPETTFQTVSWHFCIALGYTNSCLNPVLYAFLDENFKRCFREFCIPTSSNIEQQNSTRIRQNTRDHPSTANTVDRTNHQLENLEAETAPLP
T2 sequence (P41145 whole entry): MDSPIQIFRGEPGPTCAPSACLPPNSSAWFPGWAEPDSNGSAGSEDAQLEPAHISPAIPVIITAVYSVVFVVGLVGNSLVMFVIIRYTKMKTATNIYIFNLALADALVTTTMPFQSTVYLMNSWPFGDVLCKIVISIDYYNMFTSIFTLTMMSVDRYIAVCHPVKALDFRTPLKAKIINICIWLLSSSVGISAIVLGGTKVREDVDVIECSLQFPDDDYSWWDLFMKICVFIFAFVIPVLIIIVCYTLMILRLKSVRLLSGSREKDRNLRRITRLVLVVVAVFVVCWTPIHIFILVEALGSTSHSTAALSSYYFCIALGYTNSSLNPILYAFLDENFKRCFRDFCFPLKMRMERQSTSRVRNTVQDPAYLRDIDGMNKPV
Sequence of Delta-type opioid receptor (P41143 whole entry): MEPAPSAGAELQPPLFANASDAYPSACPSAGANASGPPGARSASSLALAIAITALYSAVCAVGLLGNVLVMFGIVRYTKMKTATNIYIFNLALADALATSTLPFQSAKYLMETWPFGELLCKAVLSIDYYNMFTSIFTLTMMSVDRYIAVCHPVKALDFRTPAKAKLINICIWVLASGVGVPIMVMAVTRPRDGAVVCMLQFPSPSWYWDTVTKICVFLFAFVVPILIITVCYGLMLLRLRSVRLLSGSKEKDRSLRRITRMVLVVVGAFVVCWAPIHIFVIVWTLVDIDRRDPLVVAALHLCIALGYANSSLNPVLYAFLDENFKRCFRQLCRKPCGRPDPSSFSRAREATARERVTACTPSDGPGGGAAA

For the molecule `Clc1ccc(CNc2ccc3c(c2)[C@@]24CCCC[C@H]2[C@@H](C3)N(CC2CCC2)CC4)cc1`, the figures for the inhibitory constant (Ki) (at Mu-type opioid receptor [1]; in assay [2]; in assay [5]) were 1.7 nM, 100 nM and 4.5 nM, respectively. The Selectivity ratio worked out at 3 in the assay filed under Homo sapiens [3] and 59 in the assay filed under Homo sapiens [4].

`COc1ccccc1CNc1ccc2c(c1)[C@@]13CCCC[C@H]1[C@@H](C2)N(CC1CCC1)CC3`: the results for the inhibitory constant (Ki) (at Mu-type opioid receptor [1]; in assay [2]; in assay [5]) were 2.7 nM, 61 nM and 2.2 nM, respectively. In addition, the Selectivity ratio in the assay listed under Homo sapiens [6] and in the assay filed under Homo sapiens [4] was 28 throughout.

`c1cc2c(cc1CNc1ccc3c(c1)[C@@]14CCCC[C@H]1[C@@H](C3)N(CC1CCC1)CC4)OCO2`: the Emax (in general, the size of the effect at its maximum, as opposed to the concentration needed) was determined as 39% on Mu-type opioid receptor [7] and 130% in [10]. The Ki (in general, a measure of affinity in units of concentration, obtained from inhibition or displacement) on Mu-type opioid receptor [1] was 0.34 nM; in assay [2], 53 nM; in assay [5], 1.1 nM. For the same molecule, the values for the half-maximal effective concentration (EC50) (in assay [8]; at Mu-type opioid receptor [13]) were 27 nM and 3.6 nM, respectively. Besides, the 50% inhibitory concentration (IC50) (commonly the concentration that inhibits the measured activity by half) on Mu-type opioid receptor [9] (read-out: IC50) stood at 94 nM. The Selectivity ratio in the assay filed under Homo sapiens [3] worked out at 3; in the assay filed under Homo sapiens [4], 160. Besides, in assay [11], the outcome was inactive. The Imax on Mu-type opioid receptor [12] came out at 60%.

For the molecule `Oc1cccc(CNc2ccc3c(c2)[C@@]24CCCC[C@H]2[C@@H](C3)N(CC2CC2)CC4)c1`, the maximal effect (Emax) is 27% at Mu-type opioid receptor [7] and 98% in assay [10]. For the same molecule, the Ki on Mu-type opioid receptor [1] is 0.16 nM; in [2], 41 nM; in assay [5], 0.36 nM. In addition, the EC50 (in general, the concentration giving half of the maximal effect) in [8] turned out to be 3.9 nM. On Mu-type opioid receptor [9] (read-out: IC50), the 50% inhibitory concentration (IC50) is 3.5 nM. Moreover, the results for the Selectivity ratio in the assay listed under Homo sapiens [3] and in the assay filed under Homo sapiens [4] were 2 and 260, respectively. For the same molecule, the result in [11] was inactive. Further, the Imax on Mu-type opioid receptor [12] worked out at 79%.

Regarding `c1ccc(CNc2ccc3c(c2)[C@@]24CCCC[C@H]2[C@@H](C3)N(CC2CCC2)CC4)cc1`, the results for the Selectivity ratio in the assay listed under Homo sapiens [3] and in the assay filed under Homo sapiens [4] were 2 and 76, respectively.

For the molecule `CN(Cc1ccc(Cl)cc1)c1ccc2c(c1)[C@@]13CCCC[C@H]1[C@@H](C2)N(CC1CCC1)CC3`, the Ki is 26 nM at Mu-type opioid receptor [1], 730 nM in assay [2] and 27 nM in assay [5]. Moreover, the Selectivity ratio in the assay listed under Homo sapiens [6] and in the assay filed under Homo sapiens [4] was 28 in each case.

Consider `COc1cccc(CN(C)c2ccc3c(c2)[C@@]24CCCC[C@H]2[C@@H](C3)N(CC2CCC2)CC4)c1`, for which the Ki on Mu-type opioid receptor [1] turned out to be 13 nM; in [2] it was 350 nM; in assay [5], 25 nM. Besides, the Selectivity ratio in the assay listed under Homo sapiens [3] was 2; in the assay filed under Homo sapiens [4] it was 27.

On to `CN(Cc1ccc(O)cc1)c1ccc2c(c1)[C@@]13CCCC[C@H]1[C@@H](C2)N(CC1CCC1)CC3`, for which the Ki was determined as 3.2 nM on Mu-type opioid receptor [1], 530 nM in [2] and 4.1 nM in [5]. Further, the Selectivity ratio in the assay filed under Homo sapiens [6] and in the assay filed under Homo sapiens [4] was 170 in each case.

With `COc1ccccc1CN(C)c1ccc2c(c1)[C@@]13CCCC[C@H]1[C@@H](C2)N(CC1CCC1)CC3`, the Ki at Mu-type opioid receptor [1] came to 14 nM; in [2], 190 nM; in assay [5] it was 19 nM. The Selectivity ratio in the assay filed under Homo sapiens [6] and in the assay listed under Homo sapiens [4] was 14 throughout.

`COc1ccccc1CNc1ccc2c(c1)[C@@]13CCCC[C@H]1[C@@H](C2)N(CC1CC1)CC3`: the Ki came to 1.2 nM on Mu-type opioid receptor [1], 160 nM in assay [2] and 1.3 nM in assay [5]. Further, the Selectivity ratio in the assay filed under Homo sapiens [6] and in the assay listed under Homo sapiens [4] was 130 in each case.

On to `COc1ccc(CN(C)c2ccc3c(c2)[C@@]24CCCC[C@H]2[C@@H](C3)N(CC2CCC2)CC4)cc1`, for which the Ki is 9.5 nM on Mu-type opioid receptor [1], 290 nM in assay [2] and 8.5 nM in [5]. The Selectivity ratio in the assay filed under Homo sapiens [6] and in the assay filed under Homo sapiens [4] was 34 throughout.

For the molecule `Oc1ccc(CNc2ccc3c(c2)[C@@]24CCCC[C@H]2[C@@H](C3)N(CC2CC2)CC4)cc1`, the maximal effect (Emax) was 19% on Mu-type opioid receptor [7] and 100% in [10]. Moreover, the Ki on Mu-type opioid receptor [1] is 0.28 nM; in assay [2] it was 13 nM; in assay [5], 0.27 nM. The EC50 in [8] came to 1.8 nM. Further, the IC50 on Mu-type opioid receptor [9] (read-out: IC50) was determined as 7.6 nM. The Selectivity ratio in the assay filed under Homo sapiens [6] and in the assay listed under Homo sapiens [4] was 44 each time. For the same molecule, the result in [11] was inactive. The Imax on Mu-type opioid receptor [12] worked out at 80%.

In the case of `c1ccc(CNc2ccc3c(c2)[C@@]24CCCC[C@H]2[C@@H](C3)N(CC2CC2)CC4)cc1`, the Selectivity ratio in the assay listed under Homo sapiens [6] and in the assay listed under Homo sapiens [4] was 112 in each case.

Turning to `COc1ccc(CNc2ccc3c(c2)[C@@]24CCCC[C@H]2[C@@H](C3)N(CC2CC2)CC4)cc1`, the Emax was 30% at Mu-type opioid receptor [7] and 130% in [10]. Besides, the results for the concentration giving a half-maximal response (EC50) (in assay [8]; on Mu-type opioid receptor [13]) were 5.3 nM and 6.8 nM, respectively. Besides, the IC50 on Mu-type opioid receptor [9] (read-out: IC50) amounted to 10 nM. For the same molecule, the Selectivity ratio in the assay listed under Homo sapiens [3] is 2; in the assay filed under Homo sapiens [4] it was 65. Besides, in assay [11], the result was inactive. In addition, the Imax at Mu-type opioid receptor [12] was determined as 67%.

As for `CN(Cc1cccc(O)c1)c1ccc2c(c1)[C@@]13CCCC[C@H]1[C@@H](C2)N(CC1CCC1)CC3`, the results for the Ki (at Mu-type opioid receptor [1]; in assay [2]; in assay [5]) were 17 nM, 170 nM and 23 nM, respectively. Further, the Selectivity ratio in the assay filed under Homo sapiens [6] and in the assay filed under Homo sapiens [4] was 10 in each case.

Turning to `COc1cccc(CNc2ccc3c(c2)[C@@]24CCCC[C@H]2[C@@H](C3)N(CC2CC2)CC4)c1`, the figures for the maximal response (Emax) (on Mu-type opioid receptor [7]; in assay [10]) were 23% and 130%, respectively. Besides, the values for the inhibition constant Ki (on Mu-type opioid receptor [1]; in assay [2]; in [5]) were 0.51 nM, 110 nM and 1.5 nM, respectively. The half-maximal effective concentration (EC50) in [8] turned out to be 0.43 nM. Also, the IC50 on Mu-type opioid receptor [9] (read-out: IC50) was 2 nM. Moreover, the Selectivity ratio in the assay filed under Homo sapiens [3] worked out at 3; in the assay listed under Homo sapiens [4], 220. In [11], the outcome was inactive. The Imax at Mu-type opioid receptor [12] came out at 77%.

With `Oc1cccc(CNc2ccc3c(c2)[C@@]24CCCC[C@H]2[C@@H](C3)N(CC2CCC2)CC4)c1`, the Emax at Mu-type opioid receptor [7] is 30%. The inhibition constant (Ki) came to 0.32 nM on Mu-type opioid receptor [1], 230 nM in [2] and 1.9 nM in [5]. For the same molecule, the half-inhibitory concentration (IC50) on Mu-type opioid receptor [9] (read-out: IC50) came to 4.8 nM. Also, the Selectivity ratio in the assay filed under Homo sapiens [3] was 6; in the assay filed under Homo sapiens [4], 720. In addition, on Mu-type opioid receptor [12], the Imax is 74%.

Regarding `CN1CC[C@]23CCCC[C@H]2[C@H]1Cc1ccc(NCc2cccc(O)c2)cc13`, the inhibition constant Ki at Mu-type opioid receptor [1] stood at 0.42 nM; in assay [2] it was 720 nM; in [5] it was 10 nM. In addition, the EC50 turned out to be 230 nM in assay [8] and 6.5 nM at Mu-type opioid receptor [13]. The IC50 entry on Mu-type opioid receptor [9] (cho) is “Not Active”. Further, in assay [10], the Emax worked out at 140%. Also, the outcome in assay [11] was inactive.

As to `C[C@@H](NC(=O)[C@@H](N)Cc1ccc(O)cc1)C(=O)NCC(=O)N(C)[C@@H](Cc1ccccc1)C(=O)NCCO`, the Imax result on Mu-type opioid receptor [12] was “inactive”.

For `c1cc2c(cc1CNc1ccc3c(c1)[C@@]14CCCC[C@H]1[C@@H](C3)N(CC1CC1)CC4)OCO2`, the values for the maximal response (Emax) (at Mu-type opioid receptor [7]; in [10]) were 18% and 120%, respectively. Further, the values for the inhibition constant Ki (at Mu-type opioid receptor [1]; in assay [2]; in assay [5]) were 0.17 nM, 20 nM and 0.53 nM, respectively. For the same molecule, in assay [8], the half-maximal effective concentration (EC50) turned out to be 0.077 nM. In addition, on Mu-type opioid receptor [9] (read-out: IC50), the IC50 stood at 0.21 nM. The Selectivity ratio in the assay listed under Homo sapiens [3] came out at 3; in the assay filed under Homo sapiens [4], 120. In [11], the outcome was inactive. Further, the Imax at Mu-type opioid receptor [12] amounted to 72%.
